Source: paper PMC3878182 (Xenobiotica; the fate of foreign compounds in biological …, 2013)

Legend:
liver tissue slices [1] = experiment: Liver slice viability; format: cell-based, Sprague-Dawley rats
Summary of the method: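 Liver slices came from adult rats, either naive or pretreated with PB or DEX, taken 24 h after the last dose into cold Krebs-Henseleit buffer, pH 7.5. Two slices per vial in 2 mL buffer received test compound (final 5 μM) or DMSO, 2 h, 37 °C, 5 % CO2/95 % air. LDH in medium and homogenate gave % release = A1×D1/(A1×D1+A2×D2); viable was <30 %.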

[2] = tested on: hippocampal slice cultures; experiment: LDH release in hippocampal slice cultures; format: cell-based, Sprague Dawley rats (PND4 pups); settings: PCB 136 ≤ 5 μM for 14 d
Summary of the method: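 Hippocampi from PND4 pups of timed-pregnant Sprague Dawley rats were cultured as slices. From 5 DIV, racemic test compound or vehicle (0.1 % DMSO) was added to 1 mL medium, renewed every 2 days for 14 days. LDH release was measured with a membrane-integrity fluorescence kit. Mean ± SEM, n = 2 wells per group.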

[3] = tested on: hippocampal tissue slices; experiment: PCB 136 levels in hippocampal tissue slice cultures relative to medium; format: in vitro ADME, Sprague Dawley rats (PND4 pups); settings: for Medium-to-tissue slice ratio of PCB 136: day 14
Summary of the method: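 Hippocampi from PND4 rat pups were cultured as slices. From 5 DIV, racemic test compound (5 μM; vehicle 0.1% DMSO) was added to 1 mL medium per well, renewed every 2 days for 14 days. Medium from each change and slices at day 14 were stored at −20 °C and analysed. The medium-to-slice ratio was taken at day 14.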

ryanodine receptor (RyR) = settings: ref Pessah et al., 2006; cited from earlier work
liver tissue slices [4] = experiment: Formation of hydroxylated PCB 136 metabolites in liver tissue slices; format: in vitro ADME, Sprague-Dawley rats; settings: for ΣOH-PCB as percent of PCB 136: PCB 136 5 μM (10 nmol), 2 h, slices plus medium
liver tissue slices [5] = experiment: PCB 136 levels and partitioning in liver tissue slice incubations; format: in vitro ADME, Sprague-Dawley rats
Summary of the method: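 Two liver slices were placed in 2 mL K-H buffer and given test compound (final 5 μM; 10 nmol per incubation; DMSO) for 2 h at 37 °C, 5% CO2/95% air. Slices were washed in cold buffer and homogenized. Medium and homogenate were quantified by GC-63Ni-μECD (DB1-MS column); calibration was linear over 1–1000 ng/mL. Slice levels are per mg protein and as % of dose. n=2 or 3 animals, triplicate incubations, mean ± SD.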

[6] = tested on: hippocampal slice cultures; experiment: Propidium iodide; format: cell-based, Sprague Dawley rats (PND4 pups)
CYP1A2 = experiment: Hepatic P450 transcript levels; format: in vivo, Sprague-Dawley rats; settings: liver slices from male rats
CYP3A2 = experiment: Hepatic P450 transcript levels; format: in vivo, Sprague-Dawley rats; settings: liver slices from male rats
[7] = Effect of inducer treatment on body and liver weights of rats; format: in vivo, Sprague-Dawley rats; settings: i.p. inducer treatment
[8] = DEX-treated female rats, PCB 136 5 μM (10 nmol), 2 h, 37°C
[9] = DEX-treated male rats, PCB 136 5 μM (10 nmol), 2 h, 37°C
[10] = PB-treated female rats, PCB 136 5 μM (10 nmol), 2 h, 37°C
[11] = PB-treated male rats, PCB 136 5 μM (10 nmol), 2 h, 37°C
[12] = naïve control (CTL) female rats, PCB 136 5 μM (10 nmol), 2 h, 37°C
[13] = naïve control (CTL) male rats, PCB 136 5 μM (10 nmol), 2 h, 37°C

Clc1ccc(Cl)c(-c2c(Cl)ccc(Cl)c2Cl)c1Cl [PCB 136, 2,2′,3,3′,6,6′-hexachlorobiphenyl]
Acute toxicity to liver slices (liver tissue slices [1]; 2 h incubation with PCB 136 at 5 μM): not acutely toxic | LDH release to the medium (liver tissue slices [1]; all slices used in the PCB 136 metabolism experiments, 2 h incubation): 13.2 ± 6.6% | LDH release (liver tissue slices [1]; slices treated with PCB 136 5 μM, 2 h): 13.1 ± 6.6% | LDH release relative to vehicle controls [2]: did not significantly alter LDH release | PCB 136 in slices as percent of the PCB 136 (1.8 μg) added on day 12 ([3]; female pups): 1.5 ± 0.8% | Average PCB 136 amount associated with the tissue slices ([3]; female pups, after 14 days): 27 ± 15 ng | Medium-to-tissue slice ratio of PCB 136 ([3]; female pups): 24 ± 8 | PCB 136 in slices as percent of total PCB dose added ([3]; female pups, total dose 12.6 μg): 0.2% | PCB 136 in slices as percent of the PCB 136 (1.8 μg) added on day 12 ([3]; male pups): 1.8 ± 0.3% | PCB 136 amount associated with tissue slices ([3]; male pups, after 14 days): 32 ± 6 ng | Medium-to-tissue slice ratio of PCB 136 ([3]; male pups): 26 ± 10 | PCB 136 in slices as percent of total PCB dose ([3]; male pups, total dose 12.6 μg): 0.3% | Average PCB 136 concentration in the incubation medium ([3]; slice cultures from female pups, 5 μM racemic PCB 136, 14 days): 830 ± 80 ng/mL | Average PCB 136 levels in the incubation medium ([3]; slice cultures from male pups, 5 μM racemic PCB 136, 14 days): 570 ± 220 ng/mL | RyR activity / sensitization (ryanodine receptor (RyR)): RyR active | ΣOH-PCB as percent of PCB 136 (liver tissue slices [4]; DEX-treated female rats): 2.7 ± 1.3% | ΣOH-PCB as percent of PCB 136 (liver tissue slices [4]; PB-treated female rats): 5.3 ± 1.1% | ΣOH-PCB as percent of PCB 136 (liver tissue slices [4]; PB-treated male rats): 11 ± 2.7% | Percent of total PCB 136 metabolized to OH-PCBs (liver tissue slices [4]; liver slices from female rats, within 2 h): ≤ 5% | Percent of total PCB converted to OH-PCBs (liver tissue slices [4]; liver slices from male rats): at least 11% | ΣOH-PCB as percent of PCB 136 (liver tissue slices [4]; naïve control (CTL) male rats): 1.1 ± 0.4% | PCB 136 in medium (liver tissue slices [5]; [8]): 6.7 ± 0.7 nmol | PCB 136 in tissue slices (liver tissue slices [5]; [8]): 2.1 ± 0.3 nmol | PCB 136 in tissue slices (liver tissue slices [5]; DEX-treated female rats, PCB 136 5 μM, 2 h): 42 ± 14 ng/mg protein | PCB 136 in medium (liver tissue slices [5]; [9]): 5.7 ± 0.3 nmol | PCB 136 in tissue slices (liver tissue slices [5]; [9]): 1.8 ± 0.4 nmol | PCB 136 in tissue slices (liver tissue slices [5]; DEX-treated male rats, PCB 136 5 μM, 2 h): 27 ± 7 ng/mg protein | PCB 136 in medium (liver tissue slices [5]; [10]): 9.5 ± 0.5 nmol | PCB 136 in tissue slices (liver tissue slices [5]; [10]): 2.5 ± 0.4 nmol | PCB 136 in tissue slices (liver tissue slices [5]; PB-treated female rats, PCB 136 5 μM, 2 h): 53 ± 10 ng/mg protein | PCB 136 in medium (liver tissue slices [5]; [11]): 8.6 ± 0.4 nmol | PCB 136 in tissue slices (liver tissue slices [5]; [11]): 1.3 ± 0.3 nmol | PCB 136 in tissue slices (liver tissue slices [5]; PB-treated male rats, PCB 136 5 μM, 2 h): 21 ± 6 ng/mg protein | Percent of total PCB 136 associated with liver tissue slices (liver tissue slices [5]; both sexes, all treatment groups): 13–25% | PCB 136 in tissue slices as percent of total PCB 136 dose added (liver tissue slices [5]; female liver slices, 2 h): 21–25% | PCB 136 in tissue slices as percent of total PCB 136 dose (liver tissue slices [5]; male liver slices, 2 h): 13–23% | PCB 136 in medium (liver tissue slices [5]; [12]): 8.5 ± 0.1 nmol | PCB 136 in tissue slices (liver tissue slices [5]; [12]): 2.4 ± 0.5 nmol | PCB 136 in tissue slices (liver tissue slices [5]; naïve control (CTL) female rats, PCB 136 5 μM, 2 h): 45 ± 15 ng/mg protein | PCB 136 in medium (liver tissue slices [5]; [13]): 6.3 ± 0.3 nmol | PCB 136 in tissue slices (liver tissue slices [5]; [13]): 2.3 ± 0.1 nmol | PCB 136 in tissue slices (liver tissue slices [5]; naïve control (CTL) male rats, PCB 136 5 μM, 2 h): 33 ± 5 ng/mg protein | PI uptake (confocal images) ([6]; PCB 136 at 5 μM for 14 days vs vehicle): no significant differences | PI uptake ([6]; racemic PCB 136 at 5 or 10 μM, 3 d exposure from 5 DIV, vs vehicle): had no significant effect on PI uptake

CCC1(c2ccccc2)C(=O)NC(=O)NC1=O [Phenobarbital (PB), phenobarbital]
CYP1A2 transcript level vs CTL (CYP1A2): not changed | CYP3A2 transcript level vs CTL (CYP3A2): significantly induced by DEX but not PB | Liver weight ([7]; female rats): 10.1 ± 0.4 g | Liver-to-final body weight ratio ([7]; female rats): 4.5 ± 0.2 | Percent change in body weight ([7]; female rats): 5.5 ± 1.3% | Liver weight ([7]; male rats): 16.0 ± 2.0 g | Liver-to-final body weight ratio ([7]; male rats): 5.3 ± 0.9 | Percent change in body weight ([7]; male rats): −2.0 ± 7.0%
